Experimental data pooled from the literature.
Lines come from different studies, so protocols differ.
Read-out: cell growth or viability

| Compound | cell line | technique | time | setting | quantity | result |
| --- | --- | --- | --- | --- | --- | --- |
| Nc1cccc2c1C(=O)N(C1CCC(=O)NC1=O)C2=O (stereo not drawn) | MM1.S | XTT |  |  | IC50 | ~0.3 µM |
| CC1(CN)CCN(c2cnc3c(Sc4ccncc4Cl)n[nH]c3n2)CC1 | HGC-27 | CCK-8 | 96 h |  | IC50 | 4.83 µM |
| C=CC(=O)N1CCN(c2nc(=O)n(-c3c(C)ccnc3C(C)C)c3nc(-c4c(O)cccc4F)c(F)cc23)[C@@H](C)C1 | SW480 | ATP luminescence |  |  | IC50 | > 10 µM |
| C=CC(=O)NC1CCN(c2ncc3ncnc(Nc4ccc(Oc5ccc6c(c5)ncn6C)c(C)c4)c3n2)CC1 | GP2d |  |  |  | EC50 | 12.3 µM |
| COc1cc2c3c(n(CCCNC(C)C)c(=O)c2cc1OC)-c1nc2c(cc1C3=O)OCO2 | Kasumi 1 | MTS | 72 h |  | IC50 | 0.432 µM |
| O=C(NO)c1ccc(CNc2nc3cccc(-c4ccc5c(c4)OCO5)n3n2)cc1 | A498 | SRB |  |  | GI50 | 0.51 µM |
| Cc1cccc(-c2[nH]c(CNc3ccccc3F)nc2-c2ccc3ncnn3c2)n1 | MM1.S | XTT |  |  | IC50 | ~1.5 µM |
| Cc1noc2c1-c1ccccc1C(c1ccc(Cl)cc1)=N[C@H]2CC(N)=O | Kasumi 1 | ATP luminescence | 72 h |  | IC50 | 0.263 µM |
| CC(C)c1ccccc1[C@@H]1CCCN1C1CC2(CCN(c3ccc(C(=O)NS(=O)(=O)c4ccc(NC[C@H]5CC[C@](C)(O)CC5)c([N+](=O)[O-])c4)c(Oc4cnc5[nH]ccc5c4)c3)CC2)C1 | Toledo | ATP luminescence | 48 h |  | IC50 | 0.0046 µM |
| COc1cc2c3c(n(CCCNCCO)c(=O)c2cc1OC)-c1nc2c(cc1C3=O)OCO2 | Kasumi 1 | MTS | 72 h |  | IC50 | 0.53 µM |
| C=C(F)C(=O)N1CCN(c2nc(OC[C@@H]3CCCN3C)nc3c2CCN(c2cccc4cccc(Cl)c24)C3)C[C@@H]1CC#N | SW480 | ATP luminescence |  | 3D culture | IC50 | > 1 µM |
| CC1(C)CCC(CN2CCN(c3ccc(C(=O)NS(=O)(=O)c4ccc(NCC5CCOCC5)c([N+](=O)[O-])c4)c(Oc4cnc5[nH]ccc5c4)c3)CC2)=C(c2ccc(Cl)cc2)C1 | Toledo | ATP luminescence | 48 h |  | IC50 | 0.071 µM |
